From ChEMBL document CHEMBL1135120, “Novel lipoic acid analogues that inhibit nitric oxide synthase” (Bioorg Med Chem Lett, 2002)

What was measured:
[1] = organism: Mus musculus; assay: Ability for prevention of GSH depletion was measured in mouse; assay type: functional
Outline: (§1)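 Glutamate-challenged HT22 cells; total intracellular GSH measured by enzymatic glutathione assay, i.e. formation of 5-thio-2-nitrobenzoic acid from GSH oxidation by 5,5'-dithiobis(2-nitrobenzoic acid).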

[2] = target: T1, Nitric oxide synthase 1 (Homo sapiens, UniProt P29475); assay: In vitro inhibition concentration was evaluated on the effect of conversion by Nitric Oxide synthase of [3H]L-arginine into [3H]L-citrulline
T1 sequence (P29475 whole entry): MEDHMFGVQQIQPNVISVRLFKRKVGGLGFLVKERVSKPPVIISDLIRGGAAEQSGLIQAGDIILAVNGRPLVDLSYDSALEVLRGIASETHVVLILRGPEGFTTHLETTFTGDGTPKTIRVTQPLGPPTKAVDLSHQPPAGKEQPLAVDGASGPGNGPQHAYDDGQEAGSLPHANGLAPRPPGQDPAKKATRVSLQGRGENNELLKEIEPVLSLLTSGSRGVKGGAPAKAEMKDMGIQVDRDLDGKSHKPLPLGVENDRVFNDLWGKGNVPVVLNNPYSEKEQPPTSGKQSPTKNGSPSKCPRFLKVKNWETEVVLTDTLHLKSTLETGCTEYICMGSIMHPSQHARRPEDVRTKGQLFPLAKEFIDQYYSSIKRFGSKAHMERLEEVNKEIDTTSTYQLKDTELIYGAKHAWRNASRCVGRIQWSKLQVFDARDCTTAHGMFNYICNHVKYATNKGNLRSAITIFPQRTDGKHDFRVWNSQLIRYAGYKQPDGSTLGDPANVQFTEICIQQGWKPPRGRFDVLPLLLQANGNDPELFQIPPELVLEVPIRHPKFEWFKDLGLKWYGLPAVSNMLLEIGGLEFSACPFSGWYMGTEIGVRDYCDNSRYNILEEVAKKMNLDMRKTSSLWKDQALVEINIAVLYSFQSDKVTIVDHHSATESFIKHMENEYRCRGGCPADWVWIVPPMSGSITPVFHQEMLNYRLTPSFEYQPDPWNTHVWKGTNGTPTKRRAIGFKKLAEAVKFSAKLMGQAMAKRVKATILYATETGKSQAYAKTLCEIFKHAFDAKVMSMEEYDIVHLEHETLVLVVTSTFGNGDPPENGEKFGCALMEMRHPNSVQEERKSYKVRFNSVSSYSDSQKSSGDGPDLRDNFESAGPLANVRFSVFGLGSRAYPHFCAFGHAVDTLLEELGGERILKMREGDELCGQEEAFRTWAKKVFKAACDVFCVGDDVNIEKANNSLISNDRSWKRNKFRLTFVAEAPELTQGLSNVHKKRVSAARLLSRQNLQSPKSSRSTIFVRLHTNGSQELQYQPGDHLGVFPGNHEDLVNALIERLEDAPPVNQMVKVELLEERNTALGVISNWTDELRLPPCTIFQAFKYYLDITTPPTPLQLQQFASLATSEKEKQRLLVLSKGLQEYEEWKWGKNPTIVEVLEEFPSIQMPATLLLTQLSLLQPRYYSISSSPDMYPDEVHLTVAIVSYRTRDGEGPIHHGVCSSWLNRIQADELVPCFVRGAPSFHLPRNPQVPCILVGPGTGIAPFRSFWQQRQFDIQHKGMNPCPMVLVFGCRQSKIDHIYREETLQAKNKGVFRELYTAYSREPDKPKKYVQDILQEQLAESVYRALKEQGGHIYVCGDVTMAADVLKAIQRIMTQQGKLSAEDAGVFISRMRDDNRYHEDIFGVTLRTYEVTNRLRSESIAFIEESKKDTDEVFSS

[3] = tested on: HT22 (Mus musculus); assay: Neuroprotective effect was measured by its ability to protect mouse hippocampal neuronal HT-22 cell lines from oxidative stress caused by glutamate
[4] = target: T1, Nitric oxide synthase 1; assay: In vitro inhibition concentration was evaluated on the effect of conversion by Nitric Oxide synthase of [3H]L-arginine into [3H]L-citrulline; Not active up to 100 uM
[5] = organism: Mus musculus; assay: Ability for prevention of GSH depletion was measured in mouse; Not active up to 100 uM; assay type: functional; outline: as §1
[6] = target: T1, Nitric oxide synthase 1; assay: In vitro inhibition concentration was evaluated on the effect of conversion by Nitric oxide synthase of [3H]L-arginine into [3H]L-citrulline
[7] = tested on: HT22 (Mus musculus); assay: Neuroprotective effect was measured by its ability to protect mouse hippocampal neuronal HT-22 cell lines from oxidative stress caused by glutamate; Not active up to 100 uM

Compound | EC50 [1] | IC50 [2] | EC50 [3] | IC50 [4] | EC50 [5] | IC50 [6] | EC50 [7]
N=C(Nc1ccc(NC(=O)CCCCC2CCSS2)cc1)c1cccs1 (stereo unspecified) | 46.9 µM | 3.5 µM | 11.1 µM | – | – | – | –
O=C(O)CCCCC1CCSS1 (stereo not drawn) [LIPOIC ACID, ALPHA] | 122 µM | – | 19.6 µM | Not Active | – | – | –
NC(=Nc1ccc(CNC(=O)CCCCC2CCSS2)cc1)c1cccs1 (stereo unspecified) | 64.8 µM | 2.3 µM | 6.3 µM | – | – | – | –
N=C(Nc1ccc(CCNC(=O)CC2CCSS2)cc1)c1cccs1 (stereo unspecified) | 12.3 µM | 1.15 µM | 1.8 µM | – | – | – | –
N=C(Nc1ccccc1)c1cccs1 | – | – | – | – | Not Active | 4 µM | Not Active
N=C(Nc1ccc(CCNC(=O)CCCCC2CCSS2)cc1)c1cccs1 (stereo unspecified) | 37.1 µM | 1.04 µM | 11.7 µM | – | – | – | –
NC(=Nc1ccc(NC(=O)CC2CCSS2)cc1)c1cccs1 (stereo unspecified) | 11.9 µM | 4.4 µM | 9.6 µM | – | – | – | –
